Assay results reported in ChEMBL document CHEMBL2040734, “Benzothiazoles: search for anticancer agents” (2012).

Legend:
Assay type in all cases: functional
OVCAR-8 = test: Cytotoxicity against human OVCAR8 cells assessed as cell growth at 0.1 uM after 48 hrs by sulforhodamine B assay; conditions: OVCAR-8, 48 h, read-out: Activity
SNB-19 [1] = test: Cytotoxicity against human SNB19 cells assessed as cell growth at 10 uM after 48 hrs by sulforhodamine B assay; conditions: SNB-19, 48 h, read-out: Activity
NCI-H522 = test: Cytotoxicity against human NCI-H522 cells assessed as cell growth at 10 '-5 M after 48 hrs by sulforhodamine B assay; conditions: NCI-H522, 48 h, read-out: Activity
OVCAR-5 = test: Cytotoxicity against human OVCAR5 cells assessed as cell growth at 100 uM after 48 hrs by sulforhodamine B assay; conditions: OVCAR-5, 48 h, read-out: Activity
LOX IMVI = test: Cytotoxicity against human LOXIMVI cells assessed as cell growth at 0.1 uM after 48 hrs by sulforhodamine B assay; conditions: read-out: Activity
SNB-19 [2] = test: Cytotoxicity against human SNB19 cells assessed as cell growth at 100 uM after 48 hrs by sulforhodamine B assay; conditions: SNB-19, 48 h, read-out: Activity
MDA-MB-435 = test: Cytotoxicity against human MDA-MB-435 cells assessed as cell growth at 100 uM after 48 hrs by sulforhodamine B assay; conditions: MDA-MB-435, 48 h, read-out: Activity
BT-549 = test: Cytotoxicity against human BT549 cells assessed as cell growth at 10 '-5 M after 48 hrs by sulforhodamine B assay; conditions: BT-549, 48 h, read-out: Activity
Outline: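 Primary NCI-60 single-dose screen at 10 µM. Cells were grown in RPMI 1640 with 5% FBS and 2 mM L-glutamine and plated 24 h before drug addition. Compound was solubilized in DMSO, then exposed for 48 h at 37 °C under 5% CO2. Cells were TCA-fixed and stained with SRB, and absorbance was read at 515 nm. Growth was expressed relative to time-zero and untreated controls.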

EKVX = test: Cytotoxicity against human EKVX cells assessed as cell growth at 0.01 uM after 48 hrs by sulforhodamine B assay; conditions: read-out: Activity
Outline: (§1)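 Five-dose NCI panel run at 0.01, 0.1, 1, 10 and 100 µM. Cells were in RPMI 1640 with 5% FBS and 2 mM L-glutamine, seeded at 5000–40,000 cells/well and pre-incubated 24 h. Drug was diluted from a DMSO stock into medium with 50 µg/ml gentamicin. Exposure was 48 h at 37 °C, 5% CO2. Cells were fixed with cold TCA and stained with 0.4% SRB, read at 515 nm. Percent growth came from time-zero, control and test absorbances.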

SK-OV-3 [3] = test: Cytotoxicity against human SKOV3 cells assessed as cell growth at 100 uM after 48 hrs by sulforhodamine B assay; conditions: SK-OV-3, 48 h, read-out: Activity
HCT-116 = test: Cytotoxicity against human HCT116 cells assessed as cell growth at 1 uM after 48 hrs by sulforhodamine B assay; conditions: HCT-116, 48 h, read-out: Activity; outline: as §1
SNB-19 [4] = test: Cytotoxicity against human SNB19 cells assessed as cell growth at 0.1 uM after 48 hrs by sulforhodamine B assay; conditions: SNB-19, 48 h, read-out: Activity
HT-29 = test: Cytotoxicity against human HT-29 cells assessed as cell growth at 1 uM after 48 hrs by sulforhodamine B assay; conditions: HT-29, 48 h, read-out: Activity; outline: as §1
SK-MEL-2 = test: Cytotoxicity against human SK-MEL-2 cells assessed as cell growth at 10 uM after 48 hrs by sulforhodamine B assay; conditions: SK-MEL-2, 48 h, read-out: Activity
SR = test: Cytotoxicity against human SR cells assessed as cell growth at 0.1 uM after 48 hrs by sulforhodamine B assay; conditions: read-out: Activity
MDA-MB-468 = test: Cytotoxicity against human MDA-MB-468 cells assessed as cell growth at 0.1 uM after 48 hrs by sulforhodamine B assay; conditions: MDA-MB-468, 48 h, read-out: Activity
HCC 2998 = test: Cytotoxicity against human HCC2998 cells assessed as cell growth at 0.1 uM after 48 hrs by sulforhodamine B assay; conditions: HCC 2998, 48 h, read-out: Activity; outline: as §1
A498 = test: Cytotoxicity against human A498 cells assessed as cell growth at 10 uM after 48 hrs by sulforhodamine B assay; conditions: A498, 48 h, read-out: Activity
Outline: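 NCI-60 five-dose screen. Cells were grown in RPMI 1640 with 5% FBS and 2 mM L-glutamine and preincubated 24 h. Compound (DMSO stock) was tested at 0.01, 0.1, 1, 10 and 100 µM for 48 h at 37 °C. Cells were fixed in situ with cold TCA (final 10%) and stained with 0.4% SRB. A515 was read, and percent growth was calculated against time-zero and control plates.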

OVCAR-4 = test: Cytotoxicity against human OVCAR4 cells assessed as cell growth at 0.01 uM after 48 hrs by sulforhodamine B assay; conditions: OVCAR-4, 48 h, read-out: Activity
TK-10 = test: Growth inhibition of human TK10 cells after 48 hrs by sulforhodamine B assay; conditions: TK-10, 48 h; for CC50: read-out: LC50 (the source's name)
Outline: (§2)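 Adherent NCI-60 lines were grown in RPMI 1640 with 5% FBS and 2 mM L-glutamine, plated at 5000–40,000 cells/well and preincubated 24 h. They were then exposed to five concentrations (0.01–100 µM, from a DMSO stock) for 48 h at 37 °C, 5% CO2. Cells were fixed with cold TCA (10% final, 60 min, 4 °C) and stained with 0.4% SRB. Dye was solubilized in 10 mM Tris base and A515 read. GI50 was derived from time-zero, control and treated absorbances.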

HL-60(TB) = test: Cytotoxicity against human HL-60(TB) cells assessed as cell growth at 0.1 uM after 48 hrs by sulforhodamine B assay; conditions: HL-60, 48 h, read-out: Activity
Outline: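 NCI five-dose screen on the HL-60(TB) leukaemia line, grown in RPMI 1640 with 5% FBS and 2 mM L-glutamine and plated for 24 h before dosing. DMSO stocks were diluted in medium. Cells were exposed 48 h at 37 °C, then settled cells were fixed in 16% TCA (final) and stained with SRB, absorbance 515 nm. Percent growth = (Ti−Tz)/(C−Tz)×100, or (Ti−Tz)/Tz×100 when Ti<Tz.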

SW-620 = test: Growth inhibition of human SW620 cells after 48 hrs by sulforhodamine B assay; conditions: SW-620, 48 h; for CC50: read-out: LC50 (the source's name); outline: as §2
NCI-H322M = test: Cytotoxicity against human NCI-H322M cells assessed as cell growth at 10 uM after 48 hrs by sulforhodamine B assay; conditions: read-out: Activity
SK-OV-3 [5] = test: Cytotoxicity against human SKOV3 cells assessed as cell growth at 10 uM after 48 hrs by sulforhodamine B assay; conditions: SK-OV-3, 48 h, read-out: Activity
M14 = test: Cytotoxicity against human M14 cells assessed as cell growth at 0.01 uM after 48 hrs by sulforhodamine B assay; conditions: M14, 48 h, read-out: Activity
U-251 = test: Growth inhibition of human U251 cells after 48 hrs by sulforhodamine B assay; conditions: U-251, 48 h; outline: as §2

Structure (SMILES) | growth at 0.1 µM (OVCAR-8) [%] | growth at 10 µM (SNB-19 [1]) [%] | growth at 10 µM (NCI-H522) [%] | growth at 100 µM (OVCAR-5) [%] | growth at 0.1 µM (LOX IMVI) [%] | growth at 100 µM (SNB-19 [2]) [%] | growth at 100 µM (MDA-MB-435) [%] | growth at 10 µM (BT-549) [%] | growth at 0.01 µM (EKVX) [%] | growth at 100 µM (SK-OV-3 [3]) [%] | growth at 1 µM (HCT-116) [%] | growth at 0.1 µM (SNB-19 [4]) [%] | growth at 1 µM (HT-29) [%] | growth at 10 µM (SK-MEL-2) [%] | growth at 0.1 µM (SR) [%] | growth at 0.1 µM (MDA-MB-468) [%] | growth at 0.1 µM (HCC 2998) [%] | growth at 10 µM (A498) [%] | growth at 0.01 µM (OVCAR-4) [%] | GI50 (TK-10) [nM] | further results
Cc1ccc2nc(Nc3c(C)cccc3C)sc2c1 | 105 | 47 | 19.7 | 78 | 93 | 30 | -10 | 37.1 | 93 | 54 | 66 | 87 | 39 | 48 | 99 | 82 | 90 | -1 | 97 | > 100000 | TGI (TK-10): > 100000 nM; CC50 (TK-10): > 100000 nM; growth at 0.1 µM (HL-60(TB)): 106%; GI50 (SW-620): 949 nM; TGI (SW-620): > 100000 nM; CC50 (SW-620): > 100000 nM; growth at 10 µM (NCI-H322M): 67%; growth at 10 µM (SK-OV-3 [5]): 47%; growth at 0.01 µM (M14): 106%; GI50 (U-251): 25400 nM; LC50 (U-251): > 100000 nM; TGI (U-251): > 100000 nM
Clc1cccc(Cl)c1Nc1nc2cccc(Cl)c2s1 | 101 | -74 | -64 | -96 | 89 | -63 | -67 | -67.8 | 96 | -100 | 51 | 90 | 65 | -64 | 101 | 81 | 87 | -97 | 94 | 1160 | TGI (TK-10): 2570 nM; CC50 (TK-10): 5670 nM; growth at 0.1 µM (HL-60(TB)): 103%; GI50 (SW-620): 1320 nM; TGI (SW-620): 2780 nM; CC50 (SW-620): 5860 nM; growth at 10 µM (NCI-H322M): -83%; growth at 10 µM (SK-OV-3 [5]): -89%; growth at 0.01 µM (M14): 103%; GI50 (U-251): 1310 nM; TGI (U-251): 2790 nM
